From ChEMBL document CHEMBL4007456, “Heterocyclyl Tetracyclines. 1. 7-Trifluoromethyl-8-Pyrrolidinyltetracyclines: Potent, Broad Spectrum Antibacterial Agents with Enhanced Activity against Pseudomonas aeruginosa” (2017) come the findings set out here.

In brackets after ≈: the same amount, converted by molar mass. A value given as a limit tells only on which side of the number the result lay.

One experiment concerns Pseudomonas aeruginosa. As to the kind of experiment: Antibacterial activity against Pseudomonas aeruginosa PA1145 in BALB/c mouse model of lung infection administered as iv bid for 2 to 12 hrs of post-infection measured after 24 hrs. In kind it is functional. Summed up:
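Female BALB/c mice (18–20 g) infected intranasally with ~2 x 10^7 CFU/mouse P. aeruginosa PA1145 (cystic fibrosis isolate) under light anesthesia. Dosing at 2 and 12 h post-infection, IV (compound, tigecycline, amikacin) or intranasal (tobramycin); n = 6 per group. Lungs harvested 24 h after treatment start, homogenized, plated on MacConkey agar, 37 °C overnight; CFU/g lung; Mann-Whitney vs T = 0 h or 24 h controls.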
Broadly, the MIC is the lowest concentration found to suppress growth. A low value points to a more susceptible organism. `NCC[C@H](O)C(=O)N[C@@H]1C[C@H](N)[C@@H](O[C@H]2O[C@H](CN)[C@@H](O)[C@H](O)[C@H]2O)[C@H](O)[C@H]1O[C@H]1O[C@H](CO)[C@@H](O)[C@H](N)[C@H]1O` [AMIKACIN] had an MIC of 4 µg/mL (≈ 6.83 µM).

For a further experiment, the system named is Pseudomonas aeruginosa. In words: Antibacterial activity against Pseudomonas aeruginosa PA1145 in BALB/c mouse model of lung infection assessed as reduction in log10CFU per gram of lung at 40 mg/kg, iv bid administered 2 to 12 hrs of post-infection measured after 24 hrs relative to untreated control. In kind it is functional. Summed up:
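Female BALB/c mice, 18 to 20 g, infected intranasally under light anesthesia with ~ 2 x 10^7 CFU/mouse of P. aeruginosa PA1145 (cystic fibrosis isolate) in 0.05 mL. Treatment at 2 and 12 h post-infection, IV, or intranasally for tobramycin; n = 6 per group. Lungs harvested 24 h after treatment began, homogenized, plated on MacConkey medium, incubated overnight at 37 °C in 5% CO2. CFU per gram lung compared with T = 24 h untreated control.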
For the compound `NCC[C@H](O)C(=O)N[C@@H]1C[C@H](N)[C@@H](O[C@H]2O[C@H](CN)[C@@H](O)[C@H](O)[C@H]2O)[C@H](O)[C@H]1O[C@H]1O[C@H](CO)[C@@H](O)[C@H](N)[C@H]1O` [AMIKACIN], the Activity stood at 3.6 deltalog10CFU.

The test system of another experiment is Klebsiella pneumoniae. In words: Antibacterial activity against gram-negative Klebsiella pneumoniae KP153 harboring tet(A) by CLSI method. In kind it is functional. Summed up: (§1)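 CLSI broth microdilution MIC in fresh cation-adjusted Mueller Hinton broth, supplemented with defibrinated horse blood where appropriate. Compounds serially diluted in sterile deionized water. Runs accepted when comparator antibiotics against ATCC quality-control strains fell within recommended ranges.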
The compound `CN(C)[C@@H]1C(O)=C(C(N)=O)C(=O)[C@@]2(O)C(O)=C3C(=O)c4c(O)cccc4[C@@](C)(O)[C@H]3C[C@@H]12` [TETRACYCLINE] had an MIC of more than 32 µg/mL.

The test system of a further experiment is Klebsiella pneumoniae. As to the kind of experiment: Antibacterial activity against gram-negative Klebsiella pneumoniae KP194 by CLSI method. It is filed as functional. Summed up:
(§2)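 Broth microdilution MIC per CLSI in cation-adjusted Mueller Hinton broth, prepared fresh and held at 4 °C. Defibrinated horse blood added where appropriate. Compounds serially diluted in sterile deionized water. Strains from ATCC unless otherwise noted. Runs accepted when comparator antibiotics fell within QC ranges for ATCC quality control strains.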
`CN(C)[C@@H]1C(O)=C(C(N)=O)C(=O)[C@@]2(O)C(O)=C3C(=O)c4c(O)cccc4[C@@](C)(O)[C@H]3C[C@@H]12` [TETRACYCLINE] yielded an MIC of 16 µg/mL (≈ 36 µM).

The subject of a further experiment is Acinetobacter baumannii. In words: Antibacterial activity against gram-negative Acinetobacter baumannii AB250 by CLSI method. In kind it is functional. Summed up:
as §2
In turn, `CN(C)[C@@H]1C(O)=C(C(N)=O)C(=O)[C@@]2(O)C(O)=C3C(=O)c4c(O)cccc4[C@@](C)(O)[C@H]3C[C@@H]12` [TETRACYCLINE] returned an MIC of more than 32 µg/mL.

A further experiment has as its system Stenotrophomonas maltophilia. In words: Antibacterial activity against gram-negative Stenotrophomonas maltophilia SM256 by CLSI method. It is filed as functional. Summed up:
as §2
On to `CN(C)[C@@H]1C(O)=C(C(N)=O)C(=O)[C@@]2(O)C(O)=C3C(=O)c4c(O)cccc4[C@@](C)(O)[C@H]3C[C@@H]12` [TETRACYCLINE], for which the MIC came to 16 µg/mL (≈ 36 µM).

The subject of another experiment is Enterococcus faecalis. In words: Antibacterial activity against gram-positive Enterococcus faecalis EFs327 harboring tet(M) by CLSI method. In kind it is functional. Summed up: as §1
In turn, `CN(C)[C@@H]1C(O)=C(C(N)=O)C(=O)[C@@]2(O)C(O)=C3C(=O)c4c(O)cccc4[C@@](C)(O)[C@H]3C[C@@H]12` [TETRACYCLINE] yielded an MIC of more than 32 µg/mL.

The subject of another experiment is Klebsiella pneumoniae. In words: Antibacterial activity against gram-negative Klebsiella pneumoniae KP457 harboring blacTX-M-15 extended spectrum beta-lactamase gene by CLSI method. It is filed as functional. Summed up: as §1
In turn, `CN(C)[C@@H]1C(O)=C(C(N)=O)C(=O)[C@@]2(O)C(O)=C3C(=O)c4c(O)cccc4[C@@](C)(O)[C@H]3C[C@@H]12` [TETRACYCLINE] came in with an MIC of 8 µg/mL (≈ 18 µM).

A further experiment concerns Proteus mirabilis. In words: Antibacterial activity against gram-negative Proteus mirabilis PM385 by CLSI method. It is filed as functional. A digest of the protocol:
as §2
In turn, `CN(C)[C@@H]1C(O)=C(C(N)=O)C(=O)[C@@]2(O)C(O)=C3C(=O)c4c(O)cccc4[C@@](C)(O)[C@H]3C[C@@H]12` [TETRACYCLINE] returned an MIC of more than 32 µg/mL.

A further experiment deals with Pseudomonas aeruginosa. In words: Antibacterial activity against gram-negative Pseudomonas aeruginosa PA555 by CLSI method. It is filed as functional. Summed up: as §2
`CN(C)[C@@H]1C(O)=C(C(N)=O)C(=O)[C@@]2(O)C(O)=C3C(=O)c4c(O)cccc4[C@@](C)(O)[C@H]3C[C@@H]12` [TETRACYCLINE] came in with an MIC of more than 32 µg/mL.

Another experiment concerns Enterobacter cloacae. In words: Antibacterial activity against gram-negative Enterobacter cloacae EC1603 harboring tet(A) by CLSI method. It is filed as functional. Summed up: as §1
Regarding `CN(C)[C@@H]1C(O)=C(C(N)=O)C(=O)[C@@]2(O)C(O)=C3C(=O)c4c(O)cccc4[C@@](C)(O)[C@H]3C[C@@H]12` [TETRACYCLINE], the MIC was more than 32 µg/mL.

The next experiment relates to Staphylococcus aureus. As to the kind of experiment: Antibacterial activity against gram-positive Staphylococcus aureus SA101 by CLSI method. In kind it is functional. Summed up:
as §2
As for `CN(C)[C@@H]1C(O)=C(C(N)=O)C(=O)[C@@]2(O)C(O)=C3C(=O)c4c(O)cccc4[C@@](C)(O)[C@H]3C[C@@H]12` [TETRACYCLINE], the minimum inhibitory concentration (MIC) was found to be 0.25 µg/mL (≈ 0.563 µM).

In the next experiment the test system is Staphylococcus aureus. As to the kind of experiment: Antibacterial activity against gram-positive Staphylococcus aureus SA161 harboring tet(M) by CLSI method. In kind it is functional. Summed up: as §1
Consider `CN(C)[C@@H]1C(O)=C(C(N)=O)C(=O)[C@@]2(O)C(O)=C3C(=O)c4c(O)cccc4[C@@](C)(O)[C@H]3C[C@@H]12` [TETRACYCLINE], for which the minimum inhibitory concentration (MIC) is more than 32 µg/mL.

The next experiment deals with Enterococcus faecalis. As to the kind of experiment: Antibacterial activity against gram-positive Enterococcus faecalis EF159 harboring tet(M) by CLSI method. It is filed as functional. A digest of the protocol:
as §1
Turning to `CN(C)[C@@H]1C(O)=C(C(N)=O)C(=O)[C@@]2(O)C(O)=C3C(=O)c4c(O)cccc4[C@@](C)(O)[C@H]3C[C@@H]12` [TETRACYCLINE], the MIC was more than 32 µg/mL.

For another experiment, the system named is Streptococcus pneumoniae. In words: Antibacterial activity against gram-positive Streptococcus pneumoniae SP193 by CLSI method. In kind it is functional. A digest of the protocol:
as §2
`CN(C)[C@@H]1C(O)=C(C(N)=O)C(=O)[C@@]2(O)C(O)=C3C(=O)c4c(O)cccc4[C@@](C)(O)[C@H]3C[C@@H]12` [TETRACYCLINE] displayed an MIC of 0.125 µg/mL (≈ 0.281 µM).

The test system of a further experiment is Escherichia coli. In words: Antibacterial activity against gram-negative Escherichia coli EC107 by CLSI method. It is filed as functional. Summed up:
as §2
The compound `CN(C)[C@@H]1C(O)=C(C(N)=O)C(=O)[C@@]2(O)C(O)=C3C(=O)c4c(O)cccc4[C@@](C)(O)[C@H]3C[C@@H]12` [TETRACYCLINE] gave an MIC of 1 µg/mL (≈ 2.25 µM).

Another experiment deals with Escherichia coli. In words: Antibacterial activity against gram-negative Escherichia coli EC155 harboring tet(A) by CLSI method. It is filed as functional. A digest of the protocol:
as §1
Regarding `CN(C)[C@@H]1C(O)=C(C(N)=O)C(=O)[C@@]2(O)C(O)=C3C(=O)c4c(O)cccc4[C@@](C)(O)[C@H]3C[C@@H]12` [TETRACYCLINE], the minimum inhibitory concentration (MIC) was more than 32 µg/mL.
